From PubChem
An excerpt weighted towards active compounds, which were near 1.8% of everything screened.
Casp6 inh – caspase-6 (human) enzyme inhibition | inhibition, % at 12.5 µM | AID 686996 | P55212 | 350,000 tested, 0.53% active | purified caspase-6, Z-VEID-R110 cleavage fluorescence;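 active means mean inhibition across replicates at least about 35%, with every replicate also reaching that limit, limit read from the data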;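 further: 0% = median of neutral control wells and 100% = no fluorescence left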
LEDGF integ inh – blocks HIV-1 LEDGF/p75-dependent DNA integration; TR-FRET IN-LEDGF/p75 DNA integration, Eu/Cy5; inhibition, % at 3.7 µM; 370,000 tested, 0.64% active;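 active means inhibition above the screen-wide mean plus 3 SD, cut at about 13% in these data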;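 further: signal is the Cy5 over europium emission ratio at 671 and 618 nm; 0% = plate median of compound wells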
NSD2 inh – blocks human histone methyltransferase NSD2; 310,000 tested, 0.54% active; inhibition, % at 12.5 µM; AID 743445; NSD2 peptide methylation, AlphaScreen, 120 min; O96028; in the data active means inhibition above about 50%
TDP2 absorb – blocks human TDP2 phosphodiesterase activity | O95551 | recombinant TDP2, T5PNP hydrolysis, p-nitrophenol absorbance 415 nm | inhibition, % at 12.8 µM | 370,000 tested, 0.34% active;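 active means inhibition above the mean of all tested compounds plus 3 SD, set per campaign, cut at about 25% in these data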;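 further: 0% = DMSO with enzyme and 100% = buffer with substrate but no TDP2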
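Read-out basis: percent inhibition. System: recombinant human TDP2. Buffer or medium: Mg2+-containing Tris-HCl buffer, pH 7.5. Repeats: single replicate. Timing: reaction 2 h, 37 °C. Benchmarks: high control without enzyme, low control DMSO plus TDP2. Probe or stimulus: 5 mM T5PNP. Doses: 12.8 µM only. Measured by: epi absorbance of p-nitrophenol freed from T5PNP by hydrolysis.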
MBD2 inh – MBD2-methylated oligo binding inhibition; inhibition, % at 4.4 µM; TR-FRET, MBD2 binding to methylated oligonucleotide; AID 686964; 370,000 tested, 0.31% active; in the data active means inhibition above about 13%
UHRF1 binding – UHRF1 methyl-DNA binding inhibition | Q96T88 | UHRF1 binding to methylated oligo, TR-FRET | inhibition, % at 4.4 µM | 370,000 tested, 0.75% active | AID 687016; in the data active means inhibition above about 21%;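 further: UHRF1 SRA domain binding a hemimethylated CpG hairpin DNA probe; 0% = median of test compound wells and 100% = reference inhibitor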
Target sequence (Q96T88 whole entry, looked up, the tested form may be a part): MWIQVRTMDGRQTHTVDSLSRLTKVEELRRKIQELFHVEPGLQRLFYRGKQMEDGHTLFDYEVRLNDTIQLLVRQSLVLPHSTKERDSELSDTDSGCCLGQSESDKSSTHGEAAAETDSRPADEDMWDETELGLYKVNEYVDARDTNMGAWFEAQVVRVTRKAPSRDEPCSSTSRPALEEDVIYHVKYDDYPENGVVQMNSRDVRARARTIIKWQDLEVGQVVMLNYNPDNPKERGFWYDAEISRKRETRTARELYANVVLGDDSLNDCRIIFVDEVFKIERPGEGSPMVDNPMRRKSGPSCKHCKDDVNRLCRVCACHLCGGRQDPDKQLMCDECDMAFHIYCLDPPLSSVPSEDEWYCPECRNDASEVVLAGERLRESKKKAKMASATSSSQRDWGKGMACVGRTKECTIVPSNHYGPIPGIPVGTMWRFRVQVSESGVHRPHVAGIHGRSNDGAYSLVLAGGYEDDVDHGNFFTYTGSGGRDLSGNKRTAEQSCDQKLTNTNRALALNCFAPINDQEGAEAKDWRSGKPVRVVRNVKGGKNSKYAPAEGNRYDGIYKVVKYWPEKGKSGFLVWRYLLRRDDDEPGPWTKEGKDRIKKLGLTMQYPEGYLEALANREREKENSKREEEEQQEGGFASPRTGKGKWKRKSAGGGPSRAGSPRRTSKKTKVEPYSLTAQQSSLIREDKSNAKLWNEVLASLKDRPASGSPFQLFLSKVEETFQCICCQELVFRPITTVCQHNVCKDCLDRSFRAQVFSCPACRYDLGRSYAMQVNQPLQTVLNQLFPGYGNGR
IN multimer up – counter-screen for LEDGF/p75 integration inhibitors: HIV-1 integrase multimerization activators; 2,000 tested, 17% active; shares compounds with LEDGF integ inh; TR-FRET HIV-1 integrase multimerization, biochemical; activation, % at 7.7 µM; in the data active means activation above about 8.9%
TRFRET interf – counter-screen for LEDGF/p75 integration inhibitors: TR-FRET optical interference | 2,000 tested, under 10 active | shares compounds with LEDGF integ inh | TR-FRET optical interference counterscreen, HIV-1 IN multimerization | inhibition, % at 7.7 µM;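 active means inhibition above the mean over all tested compounds plus 3 SD, which no compound reached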;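 further: 0% = integrase with antibodies and DMSO and 100% = antibodies without integrase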
LEDGF integ conf – confirmation of HIV-1 LEDGF/p75-dependent integration inhibitors | inhibition, % at 3.7 µM | shares compounds with LEDGF integ inh | 2,000 tested, 36% active | TR-FRET LEDGF/p75-dependent HIV-1 integration, biochemical; in the data active means inhibition above about 14%
Starred values were filed as active, the others as inactive; x = no result shown.

SMILES | Casp6 inh | LEDGF integ inh | NSD2 inh | TDP2 absorb | MBD2 inh | UHRF1 binding | IN multimer up | TRFRET interf | LEDGF integ conf
O=C1C2C3C=CC(C3)C2C(=O)N1c1ccccc1OS(=O)(=O)c1ccccc1 (stereo not drawn) | x | 21* | -2 | 3 | 2 | 14 | 0 | 1 | -3
Nc1ccc2cc3ccc(N)cc3nc2c1 | x | 44* | x | 16 | -38 | -368 | 33* | -165 | 74*
O=C1C(=Cc2cccc(O)c2O)SC(=S)N1CCCN1CCOCC1 | 19 | 24* | 40 | 2 | -2 | -1 | 18* | -66 | 10
CCOc1cccc(NC(=O)CSc2sc3c(O)cc(=O)[nH]c3c2C#N)c1 | 16 | -1 | x | 11 | 4 | 2 | x | x | x
C[C@@H]1CCCCO[C@H](CN(C)Cc2ccc(C(F)(F)F)cc2)[C@H](C)CN([C@H](C)CO)C(=O)c2cc(NC(=O)c3ccccc3)ccc2O1 | 1 | x | x | x | x | x | x | x | x
O=C(C[C@@H]1C[C@@H]2c3cc(NC(=O)Nc4ccccc4)ccc3O[C@@H]2[C@H](CO)O1)NCc1ccncc1 | -3 | x | x | x | x | x | x | x | x
Cc1ccc(C)c(S(=O)(=O)N2CCN(C(=O)CSc3ccccc3)CC2)c1 | 0 | 1 | 1 | -5 | 3 | -5 | x | x | x
CSc1ncccc1C(=O)OCC(=O)NCCCc1ccccc1 | 7 | 2 | 1 | -1 | 4 | 4 | x | x | x
COc1ccc(C(C#N)CC(=O)c2ccc(OCc3ccccc3)c(OC)c2)cc1OC (stereo not drawn) | x | 60* | -1 | -5 | 1 | 3 | -2 | 8 | -5
CC(=O)N1CCc2cc3nc(C)cc(C)c3cc21 | x | 52* | x | 1 | 2 | 2 | 1 | -3 | -5
O=C(N/N=C/C=C/c1ccco1)c1ccncc1 | 13 | 0 | 4 | 7 | -2 | -2 | x | x | x
O=[N+]([O-])c1cc(Cl)c(O)c2ncccc12 | x | 2 | 24 | 1 | -22 | -25 | x | x | x
O=C(C[C@H]1C=C[C@H](NC(=O)c2ccccn2)[C@H](CO)O1)NCc1cccc(F)c1 | -2 | x | x | x | x | x | x | x | x
CCOC(=O)C1Nc2ccc(C)cc2C2C=CCC12 (stereo not drawn) | 0 | 4 | x | 9 | -3 | -7 | x | x | x
C[C@H]1CN([C@@H](C)CO)C(=O)c2cccc(NC(=O)C3CCCCC3)c2O[C@H]1CN(C)C(=O)Nc1ccc(C(F)(F)F)cc1 | 0 | x | x | x | x | x | x | x | x
CC1(C)S[C@@H]2[C@H](NC(=O)[C@H](N)c3ccc(O)cc3)C(=O)N2[C@H]1C(=O)O | 1 | 15* | x | -3 | 2 | 8 | 6 | -30 | 43*
CSC1=N/C(=C\c2ccc(C)o2)C(=O)S1 | x | 14* | 9 | -14 | -11 | -4 | 1 | -5 | 6
CCN1[C@@H]2c3ccc(-c4cccc(F)c4)c(=O)n3C[C@@H]2[C@@H](CO)[C@@H]1C(=O)N[C@@H](C)c1ccccc1 | 0 | x | x | x | x | x | x | x | x
Cc1cccc(S(=O)(=O)N2CCCCN3[C@H](CO)[C@@H](c4ccc(-c5ccccc5)cc4)[C@@H]3C2)c1 | -1 | x | x | x | x | x | x | x | x
C[C@@H]1CN([C@@H](C)CO)C(=O)c2cc(-c3ccc(F)cc3)cnc2O[C@@H]1CN(C)C(=O)c1ccccc1F | -2 | x | x | x | x | x | x | x | x
O=C(COC(=O)c1ccc(Br)o1)NCc1ccc(F)cc1 | -1 | 2 | x | -3 | -2 | 0 | x | x | x
Cc1nc2cc(-c3ccsc3-n3c(C)ccc3C)[nH]n2c(=O)c1Cl | x | 48* | -1 | 3 | 8 | 32* | 8 | -41 | 33*
CCCNC(=O)N(C)C[C@@H]1Oc2ncc(C3=CCCCC3)cc2C(=O)N([C@@H](C)CO)C[C@H]1C | -3 | x | x | x | x | x | x | x | x
CCCC(=O)Nc1ccc2oc(=O)ccc2c1 | -1 | 35* | -3 | -1 | 2 | 1 | -1 | 4 | 0
CCC(=O)Nc1nc2ccccc2n1Cc1ccc(Cl)cc1 | 0 | 15* | -3 | -4 | -1 | 15 | 0 | 2 | 11
SMILES | Casp6 inh | LEDGF integ inh | NSD2 inh | TDP2 absorb | MBD2 inh | UHRF1 binding | IN multimer up | TRFRET interf | LEDGF integ conf
O=C1CN(C(=O)COc2ccc(F)cc2Cl)c2ccccc2N1 | 1 | 23* | -3 | 9 | -3 | 0 | 1 | -4 | -5
O=C(NCC[C@@H]1CC[C@@H](NC(=O)C2CCCCC2)[C@@H](CO)O1)Nc1ccc(Cl)cc1 | 2 | x | x | x | x | x | x | x | x
O=C(N/N=C/c1cccnc1)c1cc(O)c(O)c(O)c1 | 41* | 38* | 4 | 15 | 1 | 15 | 35* | -125 | 20*
Cc1ccc(Cc2c(-c3ccccc3)nc3c(Cl)cc(C(F)(F)F)cn23)cc1 | 0 | 20* | x | -1 | 3 | 1 | 1 | -5 | -1
Cc1ccc(OCC(=O)NNC(=O)CCC(=O)Nc2ccc(C)cc2C)cc1 | x | -3 | 7 | -4 | 5 | -2 | x | x | x
Cn1nccc1-c1ccc(C(=O)Nc2cccc(NS(C)(=O)=O)c2)c2occc12 | 20 | -1 | -3 | -8 | 8 | 4 | x | x | x
C[C@H](CO)N1C[C@H](C)[C@@H](CN(C)C(=O)C2CCC2)Oc2ncc(-c3cccnc3)cc2C1=O | 0 | x | x | x | x | x | x | x | x
O=C(O)c1cc(Cl)ccc1-c1ccc(/C=C/c2cc(C(F)(F)F)[nH]c(=O)n2)o1 | 45* | 17* | 47 | 0 | 1 | 3 | -1 | 6 | 11
COc1ccccc1NC(=O)N[C@H]1CC[C@H](CC(=O)N[C@@H](C)c2ccccc2)O[C@@H]1CO | -4 | x | x | x | x | x | x | x | x
O=C1CSC(c2ccc(Cl)c(Cl)c2)N1c1nccs1 (stereo not drawn) | 4 | 18* | -3 | -9 | -2 | 2 | -2 | 11 | -4
C[C@H](CO)N1C[C@H](C)[C@@H](CN(C)C(=O)CN(C)C)Oc2cc(C#CC3CC3)ccc2S1(=O)=O | -2 | x | x | x | x | x | x | x | x
C=CCC1c2cccc(C(=O)OC)c2C(=O)N1c1ccccc1 (stereo not drawn) | x | 0 | -3 | 3 | -1 | -4 | x | x | x
CC(=O)Nc1ccc(-c2ccnc3c2CC(C(=O)Nc2cccc(N(C)C)c2)O3)cc1 (stereo not drawn) | 4 | 24* | 4 | 0 | -3 | -2 | 2 | -8 | -6
COc1ccc(NC(=O)CN2CCC(C(=O)c3ccc(C)cc3)CC2)c(OC)c1 | -2 | -1 | -1 | 14 | 2 | 0 | x | x | x
Cc1nnc(SCC(=O)Nc2ccc(Cl)cn2)n1Cc1ccccc1 | x | 16* | -6 | 1 | -1 | -1 | 0 | -1 | 0
